Assay outcomes: PubChem, The Scripps Research Institute Molecular Screening Center
M4 antag: antagonists of human muscarinic M4 receptor (CHRM4); P08173; CHO-hM4 cells, ACh EC80, Fluo-8 calcium fluorescence; inhibition, % at 3 µM; 360,000 tested, 0.73% active; AID 624125;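 active means inhibition above its plate's cutoff, the mean inhibition of sample wells plus 3 SD, cut at about 27% in these data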
CHRM5 agonist: CHRM5 agonism in calcium assay | P08912 | CHO-K1 hM5 cells, Fluo-8 calcium fluorescence; 0% DMSO wells, 100% maximal acetylcholine response | activation, % at 3 µM | 360,000 tested, 0.19% active;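 active means activation above the run's mean over test compounds plus 3 SD, cut at about 23% in these data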;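 further: signal is peak over basal fluorescence ratio across the kinetic read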
Target sequence (P08912 whole entry, looked up): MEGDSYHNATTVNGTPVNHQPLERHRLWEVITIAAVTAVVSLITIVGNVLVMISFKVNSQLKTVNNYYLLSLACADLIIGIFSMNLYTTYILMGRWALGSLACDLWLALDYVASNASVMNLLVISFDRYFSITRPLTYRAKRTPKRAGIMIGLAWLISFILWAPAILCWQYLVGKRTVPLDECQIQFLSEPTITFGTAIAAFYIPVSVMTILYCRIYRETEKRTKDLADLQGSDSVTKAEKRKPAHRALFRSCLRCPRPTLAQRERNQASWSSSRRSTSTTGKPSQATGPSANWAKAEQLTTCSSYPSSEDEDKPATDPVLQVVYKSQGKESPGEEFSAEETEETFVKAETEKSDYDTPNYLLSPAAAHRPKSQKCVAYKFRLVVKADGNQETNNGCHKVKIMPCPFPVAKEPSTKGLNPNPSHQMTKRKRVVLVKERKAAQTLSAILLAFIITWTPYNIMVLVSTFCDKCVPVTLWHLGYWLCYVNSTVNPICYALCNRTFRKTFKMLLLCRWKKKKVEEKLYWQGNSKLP
M5 PAM: potentiates acetylcholine response at human M5 receptor | P08912 | CHO-K1 hM5, Fluo-8 calcium, ACh EC20 PAM; 0% = ACh EC20, 100% = ACh EC100 | activation, % at 3 µM | 360,000 tested, 0.3% active | AID 624038;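 active means activation above the run cutoff, the mean activation of all test compounds plus 3 SD, cut at about 18% in these data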
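Assay system: CHO-K1 hM5 cells / Incubation: Fluo-8 loading 80 min at 37 °C plus 30 min room temperature / Technique: Fluo-8 calcium dye fluorescence, kinetic read / Repeats: single replicate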
M4 PAM: positive allosteric modulators of human muscarinic M4 receptor; P08173; CHO-K1 hM4/Gqi5, Fluo-8 calcium fluorescence, ACh EC20; 0% = ACh EC20, 100% = maximal ACh; activation, % at 3 µM; 360,000 tested, 0.4% active; AID 624126;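 active means activation above its plate's cutoff, the mean activation of sample wells plus 3 SD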
M4 ag: agonists of human muscarinic M4 receptor (CHRM4); 360,000 tested, 0.14% active; P08173; activation, % at 3 µM; CHO-K1 hM4/Gqi5, Fluo-8 calcium fluorescence; vehicle 0%, full acetylcholine response 100%;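 active means activation above the run mean over all test wells plus 3 SD, cut at about 32% in these data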;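 further: peak over basal fluorescence ratio per well then scaled between controls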
CHRM5 antagonist: blocks acetylcholine activation of human M5 receptor; P08912; CHO-hM5 cells, Fluo-8 calcium fluorescence, ACh EC80; inhibition, % at 3 µM; 360,000 tested, 0.59% active;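 active means inhibition above a per-plate cutoff, the mean of that plate's test compounds plus 3 SD, cut at about 27% in these data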
Large screens that a line does not name were inactive. An excerpt weighted towards active compounds, which were near 1.8% of everything screened.

CC(C)n1cnc2c(N(C)c3ccccc3)nc(N(CCN(C)C)Cc3ccccc3)nc21	CHRM5 antagonist 34
FC(F)(F)c1cc(Cl)c2nc(-c3ccco3)c(Cc3ccccc3C(F)(F)F)n2c1	M4 antag 45
Cc1cccc2cc3c(NC(=O)C(C)(C)C)nn(CC(C)C)c3nc12	none
COC(=O)c1ccccc1C(=O)c1c(C)cc(C)cc1C	none
COc1ccc2c(C#CCCO)c(-c3ccc(S(C)(=O)=O)cc3)sc2c1	M4 antag 32
O=C(NCc1ccncc1)c1cccc(Cn2cc(Br)cn2)c1	M4 antag 82
CCCOc1cc(NCc2ccccc2)c2ncn(C(C)C)c2c1	M4 PAM 24
CCSc1ncc(Cl)c(C(=O)Nc2ccc(S(=O)(=O)Nc3onc(C)c3C)cc2)n1	CHRM5 antagonist 48
CN(C)CCC[C@@]1(c2ccc(F)cc2)OCc2cc(C#N)ccc21	M4 antag 29.9
CCC1CCCCN1CCCNC(=O)c1ccc2c(c1)N(Cc1ccc(F)cc1)C(=O)c1ccccc1S2=O (stereo not drawn)	M4 antag 29
O=C(NCc1ccccc1)c1c(Cl)nc(Cl)c(Cl)c1Cl	none
COc1ccc2c(CN3CCN(Cc4ccccc4)CC3)cc(=O)oc2c1	none
CCNC(=O)C1(C)CCCN(C(=O)c2cccnc2Oc2ccccc2)C1 (stereo not drawn)	none
CCc1ccc(C2C(C(=O)O)c3ccccc3C(=O)N2C)cc1 (stereo not drawn)	none
CC(c1ccccc1)C1OCC(C[N+]2(C)CCCCC2)O1 (stereo not drawn)	M4 antag 45, CHRM5 antagonist 30
COc1cc(CNC(=O)Nc2nc(C(N)Cc3ccc(C(F)(F)F)cc3)cs2)cc(OC)c1OC (stereo not drawn)	none
Cc1occc1C(=O)N(C)Cc1nc(-c2ccc(Cl)cc2)no1	none
CC(=O)Nc1ccc(Sc2ncccc2C(=O)Nc2ccc(OC(F)(F)F)cc2)cn1	M4 antag 73, CHRM5 agonist 76, M4 ag 142, CHRM5 antagonist 57
O=C1C=C(N2CCOCC2)c2ccccc2C1=O	none
CCN(CC)CC#CCC1(O)c2ccccc2-c2ccccc21	none
Cc1nn(-c2ccccc2)c(Cl)c1CN(C(=O)CCl)c1ccc(Cl)cc1	M4 antag 41.7
O=C(NCCN1CCC(n2c(=O)[nH]c3ccccc32)CC1)c1cccs1	none
CS(=O)(=O)c1ccc(NS(=O)(=O)c2ccc(Cl)c(C(=O)NCc3ccco3)c2)cc1	M4 PAM 23.5
Cc1cc(C=C2C(=O)CCCC2=O)c(C)n1-c1ccccc1	M4 PAM 30.3
OCC[C@@H]1C[C@H](O)[C@@H](O)[C@@]2(OCCc3cc(Cl)ccc32)O1	none
Cc1ccc(N(Cc2cc3cccc(C)c3[nH]c2=O)S(=O)(=O)c2ccccc2)c(C)c1	CHRM5 antagonist 27.9
COc1cccc(C(c2nnnn2-c2c(C)cccc2C)N2CCN(C/C=C/c3ccccc3)CC2)c1OC (stereo not drawn)	none
O=C(c1cnn2c(C(F)F)cc(C3CC3)nc12)N1CCCC1	M4 PAM 34
CCCn1c(N)c(N(CCOC)C(=O)c2cc3c(s2)CCCCC3)c(=O)[nH]c1=O	none
COC(=O)c1ccc(Cl)cc1NC(=O)/C=C/c1ccc(C)o1	M5 PAM 20.0
CCOc1ccc(CN2CCC(Cc3ccccc3)CC2)cc1	M4 antag 26
CC(C)CN(C(=O)c1cccc(S(=O)(=O)N2CCN(c3ccc(F)cc3)CC2)c1)C1CCS(=O)(=O)C1 (stereo not drawn)	none
COc1ccc(C(=O)C=Cc2ccc3c(c2)OCO3)cc1OC	none
COc1ccc2sc(-c3ccc(S(C)(=O)=O)cc3)c(C#CCO)c2c1	none
O=NN(CCc1ccncc1)c1ccc(OCc2ccccc2)cc1	CHRM5 antagonist 33.7
Cn1c(=O)c2[nH]c(-c3cccnc3)nc2n(C)c1=O	M4 PAM 31.4
Cc1ccc(F)cc1-c1cc(C(=O)NCc2cc(C(F)(F)F)cc(C(F)(F)F)c2)[nH]n1	none
COc1cc(/C=C2/SC(=S)N(CC3CCCO3)C2=O)ccc1O (stereo not drawn)	M4 ag 33
CC1=NOC(=O)/C1=C\c1ccc(-c2ccc(Br)cc2)o1	M4 antag 34, CHRM5 antagonist 31
O=C(c1cccnc1)N1CCN(c2ccc(Cl)cc2)CC1	M4 PAM 29.6
CNC[C@H](Cc1ccccc1)NC[C@@H](Cc1cccc2ccccc12)NCCc1ccc(C)cc1	M4 antag 38
CCc1ccccc1NC(=O)CN1CCN(C(=O)CN2C(=O)NC3(CCCC3)C2=O)CC1	none
COc1ccc(CC2=CC(=O)c3ccccc3C2=O)cc1	M4 antag 33
CN(CC(=O)Nc1cccc(C#N)c1)Cc1ccc(Cl)cc1	none
N[C@@]12CCc3nonc3[C@]1(O)CC(c1ccccc1)=[N+]2[O-]	M4 PAM 26
CCN(CC)C(=O)c1ccc(COc2ccc(Cl)c(C)c2)o1	CHRM5 antagonist 31.0
COc1ccccc1Cc1noc(COc2cccc(C)c2C)n1	M4 PAM 34.1
CCOc1cc(CNCCc2ccc(S(N)(=O)=O)cc2)ccc1OCc1ccc(Cl)cc1	M4 antag 42.0
O=S(=O)(c1cc(Br)ccc1Br)N1CCCCCC1	none
O=c1[nH]c(C2CCN(S(=O)(=O)c3cccc([N+](=O)[O-])c3)CC2)nc2c1nnn2Cc1ccccc1	M4 antag 55
COc1ccc(-c2csc(C(C)(O)c3ccccc3)n2)cn1 (stereo not drawn)	none
C=CS(=O)(=O)N(Cc1ccccc1)[C@H](CO)CC(C)C	none
C=CCCC(=O)N1C[C@H]2CON(C)[C@H]2C[C@H]1c1ccc(Br)cc1	none
CCCNC(=O)c1ccc(N2CCC3(CC2)CC(c2cccc(Br)c2)=NO3)c([N+](=O)[O-])c1	M4 antag 33
Cc1c(C(=O)OCc2nc3ccsc3c(=O)[nH]2)oc2ccccc12	none
C[C@@H]1CN([C@@H](C)CO)C(=O)c2cc(C#CC3CCCCC3)cnc2O[C@@H]1CN(C)S(=O)(=O)c1ccc(F)cc1	none
COc1cc(/C=C/C(=O)c2ccc([N+](=O)[O-])o2)ccc1O	none
Cc1ccc(S(=O)(=O)N2C3CCCCC3O[C@H]2CC(=O)c2cccc3ccccc23)cc1 (stereo partly drawn)	none
C=CCn1c(O)c(C2=c3ccccc3=NC2=O)c2ccccc21	M4 antag 49.8
NC(=O)N/N=C/c1c(F)c(F)c(F)c(F)c1F	none
O=C1NC[C@@H](CCCCN2C[C@H](Cc3ccccc3)N(Cc3ccccc3)C(=O)C2=O)N(CC2CCCCC2)C1=O	none
CCOC(=O)[C@@H](NC(=O)/C=C/[C@H]1O[C@@H](n2ccc(=O)[nH]c2=O)[C@H](O)[C@@H]1O)C(C)C	none
